Data: ChEMBL document CHEMBL4340526, “Discovery and Mechanistic Study of Tailor-Made Quinoline Derivatives as Topoisomerase 1 Poison with Potent Anticancer Activity” (J Med Chem, 2019)
Calls of active or inactive are those of the source. The calls are words filed in the database; no cut-off is given here.

Legend:
[1] = Stability of the compound in human plasma assessed as parent compound remaining at […] measured after 2 hrs by LC-MS/MS analysis; assay type: ADME, cell-free; conditions: read-out: Stability
In short: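 Plasma is thawed, spun at 1400 RCF for 15 min at 4 °C, and supernatant used. Compound (final 1 μM, diluted from acetonitrile/water stock) is incubated in human plasma 2 h at 37 °C with gentle shaking. Aliquots at 0, 15, 30, 60 and 120 min are precipitated with acetonitrile containing internal standard and analyzed by LC–MS/MS. The 0 min reference uses heat-inactivated plasma (56 °C, 45 min). Value is mean % remaining at 2 h.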

[2] = target: T1, DNA topoisomerase 1 (Homo sapiens, UniProt P11387); assay: Poison activity at recombinant human TOP1 expressed in baculovirus infected Sf9 insect cells assessed as decrease in relaxed supercoiled pBS(SK+) DNA mobility measured after 30 mins by ethidium bromide staining based agarose gel electrophoresis
T1 sequence (P11387 whole entry): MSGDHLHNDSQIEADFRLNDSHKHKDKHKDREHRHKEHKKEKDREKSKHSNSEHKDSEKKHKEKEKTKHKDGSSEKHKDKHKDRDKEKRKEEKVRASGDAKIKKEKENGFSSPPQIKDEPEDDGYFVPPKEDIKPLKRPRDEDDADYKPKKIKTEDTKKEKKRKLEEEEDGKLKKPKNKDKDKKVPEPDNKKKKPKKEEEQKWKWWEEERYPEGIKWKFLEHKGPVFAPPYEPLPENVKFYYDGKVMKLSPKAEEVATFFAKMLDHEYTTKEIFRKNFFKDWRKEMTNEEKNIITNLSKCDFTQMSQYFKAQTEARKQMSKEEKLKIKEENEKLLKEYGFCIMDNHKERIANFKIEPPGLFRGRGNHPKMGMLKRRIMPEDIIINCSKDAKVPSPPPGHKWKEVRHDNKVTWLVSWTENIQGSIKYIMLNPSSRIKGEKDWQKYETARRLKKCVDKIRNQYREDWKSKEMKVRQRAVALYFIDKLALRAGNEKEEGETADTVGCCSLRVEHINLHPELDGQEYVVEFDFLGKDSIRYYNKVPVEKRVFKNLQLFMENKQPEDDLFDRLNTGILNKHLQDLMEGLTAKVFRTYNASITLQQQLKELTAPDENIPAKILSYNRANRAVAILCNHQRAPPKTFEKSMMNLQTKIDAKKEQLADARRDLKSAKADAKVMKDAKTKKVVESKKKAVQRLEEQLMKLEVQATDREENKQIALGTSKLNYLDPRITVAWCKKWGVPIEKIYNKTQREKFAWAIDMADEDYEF
In short: (§1)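 Top1 is recombinant human enzyme purified from baculovirus-infected Sf-9 cells. Supercoiled pBS (SK+) DNA (90 fmol) is incubated with 30 fmol Top1 (3:1 DNA:enzyme molar ratio) in relaxation buffer, with compound added simultaneously, 30 min at 37 °C. Relaxed isomers are resolved on 1% agarose and percent relaxation inhibition is quantified. Triplicate, mean ± SD.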

[3] = target: T2, DNA topoisomerase 1 (Homo sapiens) (UniProt P11387); assay: Poison activity at recombinant human TOP1 expressed in baculovirus infected Sf9 insect cells assessed as decrease in relaxed supercoiled pBS(SK+) DNA mobility at 100 uM measured after 30 mins by ethidium bromide staining based agarose gel electrophoresis relative to control; parameters: scale not given: the % may be the effect or the level left; in short: as §1
T2 sequence (whole entry): T1 sequence (P11387 whole entry)

[4] = target: T2, DNA topoisomerase 1 (Homo sapiens); assay: Poison activity at recombinant human TOP1 expressed in baculovirus infected Sf9 insect cells assessed as decrease in relaxed supercoiled pBS(SK+) DNA mobility at 10 uM measured after 30 mins by ethidium bromide staining based agarose gel electrophoresis relative to control; parameters: scale not given: the % may be the effect or the level left; in short: as §1
[5] = system: MEF; assay: Cytotoxicity against TDP1-positive MEF cells assessed as reduction in cell viability measured after 72 hrs by MTT assay; assay type: functional, cell-based; conditions: Mus musculus
In short: (§2)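 Cell lines are HCT116, HeLa, NIH:OVCAR-3, and primary TDP1+/+ and TDP1−/− mouse embryonic fibroblasts, each exposed to variable compound concentrations. Viability is measured by MTT. Percent inhibition at each concentration is calculated against untreated control, and IC50 is estimated from these values.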

[6] = system: HCT-116; assay: Cytotoxicity against human HCT116 cells assessed as reduction in cell viability measured after 72 hrs by MTT assay; assay type: functional, cell-based; conditions: HCT-116, 72 h; in short: as §2
[7] = system: Calf thymus DNA; assay: Displacement of ethidium bromide from calf thymus DNA at 200 uM by fluorescence assay; assay type: nucleic-acid assay; conditions: Bos taurus
In short: (§3)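 Ethidium displacement fluorescence at 25 °C in fluorescence buffer containing 1 μM EtBr and 5 nM calf thymus DNA, with compound titrated 0–300 μM. Emission is read at 590 nm with 510 nm excitation and plotted as % EtBr bound.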

[8] = system: MEF; assay: Cytotoxicity against TDP1-deficient MEF cells assessed as reduction in cell viability measured after 72 hrs by MTT assay; assay type: functional, cell-based; conditions: Mus musculus; in short: as §2
[9] = system: HEK293; assay: Cytotoxicity against HEK293 cells assessed as reduction in cell viability measured after 72 hrs by MTT assay; assay type: cell-based; conditions: Homo sapiens, HEK293, 72 h
In short: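 MTT cell survival assay in HEK293 cells (from the Developmental Therapeutics Program) exposed to a range of compound concentrations. Percent inhibition of viability at each concentration calculated relative to untreated control, and IC50 estimated from these values.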

[10] = Cytotoxicity against human NIH:OVCAR3 cells assessed as reduction in cell viability measured after 72 hrs by MTT assay; assay type: functional, cell-based; conditions: OVCAR-3, 72 h; in short: as §2
[11] = system: DNA; assay: Binding affinity to Escherichia coli pBS(SK+) DNA assessed as TOP1-mediated unwinding effect at 20 to 200 uM measured after 15 mins by EtBr staining based agarose gel electrophoresis method; assay type: nucleic-acid assay
In short: (§4)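 Relaxed pBS (SK+) substrate made by treating supercoiled plasmid with excess Top1, then proteinase K digestion at 37 °C, phenol/chloroform extraction and ethanol precipitation. Reactions hold 50 fmol relaxed DNA with compound (20, 50, 100, 200 μM) and are incubated 15 min at 37 °C. Read-out is 1% agarose gel stained with 0.5 μg/mL EtBr under UV, scoring net negative supercoiling.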

[12] = system: Calf thymus DNA; assay: Displacement of ethidium bromide from calf thymus DNA at 50 uM by fluorescence assay; assay type: nucleic-acid assay; conditions: Bos taurus
In short: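 Fluorescence ethidium displacement run at 25 °C with 1 μM EtBr and 5 nM calf thymus DNA in fluorescence buffer. Test compound titrated over 0–300 μM. EtBr emission read at 590 nm with excitation at 510 nm. Result expressed as % EtBr remaining bound.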

[13] = system: DNA; assay: Binding affinity to Escherichia coli pBS(SK+) DNA assessed as TOP1-mediated unwinding effect at 50 to 200 uM measured after 15 mins by EtBr staining based agarose gel electrophoresis method; assay type: nucleic-acid assay; in short: as §4
[14] = system: Calf thymus DNA; assay: Displacement of ethidium bromide from calf thymus DNA up to 300 uM by fluorescence assay; assay type: nucleic-acid assay; conditions: Bos taurus; in short: as §3
[15] = target: T1, DNA topoisomerase 1; assay: Poison activity at TOP1 in human MCF7 cells assessed as decrease in relaxed supercoiled pBS(SK+) DNA mobility measured after 30 mins by ethidium bromide staining based agarose gel electrophoresis; assay type: cell-based
In short: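 The Top1 source is MCF7 whole-cell extract (endogenous enzyme). Extract is incubated with 0.3 μg supercoiled pBS (SK+) DNA and compound added together, 30 min at 37 °C, in relaxation buffer. Supercoiled and relaxed forms are separated on 1% agarose and percent relaxation inhibition is quantified. Triplicate, mean ± SD.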

With `CC[C@@]1(O)C(=O)OCc2c1cc1n(c2=O)Cc2cc3ccccc3nc2-1` [CAMPTOTHECIN] as the compound, how does the remaining at 2 h [1] read?
The remaining at 2 h was 15.7%.

For `Cc1ccc(-c2ccc3ncc(-c4nnco4)c(NCCCN4CCOCC4)c3c2)cc1`, which IC50 [2] is on record?
Its IC50 is over 10 µM.

Which IC50 [2] does the source give for `CCOC(=O)c1cnc2ccc(-c3ccc(OC)cc3)cc2c1NCCCn1ccnc1` here?
The IC50 was over 10 µM.

For `COc1ccc(-c2ccc3ncc(-c4nnc(N)o4)c(NCCCn4ccnc4)c3c2)cc1`, which IC50 [2] is on record?
Its IC50 is over 10 µM.

For `COc1ccc(-c2ccc3ncc(-c4nnco4)c(NCCCn4ccnc4)c3c2)cc1OC`, which IC50 [2] is on record?
Its IC50 is over 10 µM.

Which Activity [3] does the source give for `COc1ccc(-c2ccc3ncc(-c4nnco4)c(NCCN4CCOCC4)c3c2)cc1` here?
Its Activity is 50%.

What about the IC50 [2] of the same compound?
The IC50 was over 10 µM.

For `COc1ccc(-c2ccc3ncc(-c4nnco4)c(NCCCN4CCOCC4)c3c2)cc1OC`, which IC50 [2] is on record?
The IC50 was over 10 µM.

For `N#Cc1ccc(-c2ccc3ncc(-c4nnco4)c(NCCCn4ccnc4)c3c2)cc1`, which IC50 [2] is on record?
The IC50 was over 10 µM.

For `COc1ccc(-c2ccc3ncc(-c4nnco4)c(NCCCn4ccnc4)c3c2)c(C)c1`, which IC50 [2] is on record?
Its IC50 is over 10 µM.

With `Oc1ccc(-c2ccc3ncc(-c4nnco4)c(NCCCn4ccnc4)c3c2)cc1` as the compound, how does the IC50 [2] read?
Its IC50 is over 10 µM.

For `c1ccc(-c2ccc3ncc(-c4nnco4)c(NCCCn4ccnc4)c3c2)cc1`, which Activity [4] is on record?
The Activity was 40%.

What about the IC50 [2] of the same compound?
The IC50 was over 10 µM.

With `COc1ccc(-c2ccc3ncc(-c4nnco4)c(NCCN4CCOCC4)c3c2)cc1OC` as the compound, how does the Activity [3] read?
Its Activity is 20%.

What about the IC50 [2] of the same compound?
The IC50 was over 10 µM.

With `COc1ccccc1-c1ccc2ncc(-c3nnco3)c(NCCCn3ccnc3)c2c1` as the compound, how does the IC50 [2] read?
Its IC50 is over 10 µM.

Which results are given for `COc1ccc(-c2ccc3ncc(-c4nnco4)c(NCCCn4ccnc4)c3c2)cc1`?
remaining at 2 h [1]: 93.3%; IC50 [5]: 2.91 µM; IC50 [6]: 2.34 µM; Activity [7]: inactive; IC50 [8]: 1.02 µM; IC50 [9]: 8.34 µM; IC50 [10]: 2.35 µM; Activity [11]: inactive

For `COc1ccc(-c2ccc3ncc(-c4nnc(C)o4)c(NCCCn4ccnc4)c3c2)cc1`, which IC50 [2] is on record?
Its IC50 is over 10 µM.

For `COc1ccc(-c2ccc3ncc(-c4nnc(C)o4)c(NCCN4CCOCC4)c3c2)cc1OC`, which IC50 [2] is on record?
Its IC50 is over 10 µM.

With `COc1cc(NS(C)(=O)=O)ccc1Nc1c2ccccc2nc2ccccc12` as the compound, how does the Activity [12] read?
Its Activity is “Active”.

What about the Activity [13] of the same compound?
The Activity was “Active”.

For `COc1cc([C@@H]2c3cc4c(cc3[C@@H](O[C@@H]3O[C@@H]5CO[C@@H](C)O[C@H]5[C@H](O)[C@H]3O)[C@H]3COC(=O)[C@H]23)OCO4)cc(OC)c1O`, which Activity [14] is on record?
The Activity was “inactive”.

What about the Activity [13] of the same compound?
The Activity was “inactive”.

With `COc1ccc(-c2ccc3ncc(-c4nnco4)c(NCCCN4CCOCC4)c3c2)cc1` as the compound, how does the remaining at 2 h [1] read?
Its remaining at 2 h is 83.4%.

And the IC50 [15]?
Its IC50 is 2.51 µM.

What about the IC50 [2] of the same compound?
The IC50 was 1.79 µM.

Which IC50 [2] does the source give for `CCOC(=O)c1cnc2ccc(-c3ccc(OC)c(OC)c3)cc2c1NCCCn1ccnc1` here?
Its IC50 is over 10 µM.

With `COc1ccc(-c2ccc3ncc(-c4nnco4)c(NCCn4ccnc4)c3c2)cc1` as the compound, how does the IC50 [2] read?
Its IC50 is over 10 µM.

Which IC50 [2] does the source give for `COc1ccc(-c2ccc3ncc(-c4nnco4)c(NCCCn4ccnc4)c3c2)c(OC)c1` here?
Its IC50 is over 10 µM.

For `Fc1ccc(-c2ccc3ncc(-c4nnco4)c(NCCCn4ccnc4)c3c2)cc1`, which IC50 [2] is on record?
Its IC50 is over 10 µM.

Which IC50 [2] does the source give for `COc1ccc(-c2ccc3ncc(-c4nnc(C)o4)c(NCCN4CCOCC4)c3c2)cc1` here?
The IC50 was over 10 µM.

For `CNc1c(-c2nnco2)cnc2ccc(-c3ccc(OC)cc3)cc12`, which IC50 [2] is on record?
The IC50 was over 10 µM.
